{"source": "ChEMBL document CHEMBL2346506", "about": "“Cytotoxicity and modulation of cancer-related signaling by (Z)- and (E)-3,4,3',5'-tetramethoxystilbene isolated from Eugenia rigida” (J Nat Prod, 2013)", "key": {"SK-OV-3": {"test_system": "SK-OV-3", "assay": "Cytotoxicity against human SKOV3 cells assessed as growth inhibition measured after 48 hrs by Neutral Red dye assay", "conditions": "SK-OV-3, 48 h"}, "LLC-PK1": {"test_system": "LLC-PK1", "assay": "Cytotoxicity against pig LLC-PK1 cells assessed as growth inhibition measured after 48 hrs by Neutral Red dye assay", "conditions": "Sus scrofa, LLC-PK1, 48 h"}, "KB [1]": {"test_system": "KB", "assay": "Cytotoxicity against human KB cells assessed as growth inhibition measured after 48 hrs by Neutral Red dye assay"}, "BT-549 [2]": {"test_system": "BT-549", "assay": "Cytotoxicity against human BT549 cells assessed as growth inhibition measured after 48 hrs by Neutral Red dye assay", "conditions": "BT-549, 48 h"}, "HeLa [3]": {"test_system": "HeLa", "assay": "Cytotoxicity against human HeLa cells assessed as growth inhibition measured after 48 hrs by Neutral Red dye assay"}, "SK-MEL": {"test_system": "SK-MEL", "assay": "Cytotoxicity against human SK-MEL cells assessed as growth inhibition measured after 48 hrs by Neutral Red dye assay"}, "Vero": {"test_system": "Vero", "assay": "Cytotoxicity against african green monkey Vero cells assessed as growth inhibition measured after 48 hrs by Neutral Red dye assay", "conditions": "Chlorocebus sabaeus"}, "[4]": {"assay": "Inhibition of Ets signaling pathway in human HeLa cells assessed as inhibition of PMA induced luciferase at 100 uM treated 30 mins before induction", "type": "cell-based", "method_in_brief": "(§1)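 Reporter assay in cells transfected with pathway luciferase plasmids. Cells plated at 0.015 × 10⁶ per well in 10% FBS, switched after 24 h to DMEM with 1% FBS, then transfected. 24 h after transfection, compound (final 40, 60, 80 or 100 μM) was added, followed 30 min later by inducer (IL-6, TGF-β, wnt3a or PMA). Luciferase was read 4 or 6 h after induction (6 h for Notch, Wnt, Hedgehog). Value is the IC50 or the lowest concentration giving maximal 50–60% inhibition; two independent experiments.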"}, "[5]": {"assay": "Inhibition of AP1 signaling pathway in human HeLa cells assessed as inhibition of PMA induced luciferase at 100 uM treated 30 mins before induction", "type": "cell-based", "method_in_brief": "as §1"}, "HeLa [6]": {"test_system": "HeLa", "assay": "Inhibition of Stat3 signaling pathway in human HeLa cells assessed as inhibition of IL-6 induced luciferase at 100 uM treated 30 mins before induction", "type": "functional", "method_in_brief": "as §1"}, "[7]": {"assay": "Inhibition of Notch signaling pathway in human HeLa cells assessed as inhibition of PMA induced luciferase at 100 uM treated 30 mins before induction", "type": "cell-based", "method_in_brief": "as §1"}, "[8]": {"assay": "Inhibition of NFkappaB signaling pathway in human HeLa cells assessed as inhibition of PMA induced luciferase at 100 uM treated 30 mins before induction", "type": "cell-based", "method_in_brief": "as §1"}, "[9]": {"target": "Myc proto-oncogene protein (Homo sapiens) (UniProt P01106)", "sequence (P01106 whole entry)": "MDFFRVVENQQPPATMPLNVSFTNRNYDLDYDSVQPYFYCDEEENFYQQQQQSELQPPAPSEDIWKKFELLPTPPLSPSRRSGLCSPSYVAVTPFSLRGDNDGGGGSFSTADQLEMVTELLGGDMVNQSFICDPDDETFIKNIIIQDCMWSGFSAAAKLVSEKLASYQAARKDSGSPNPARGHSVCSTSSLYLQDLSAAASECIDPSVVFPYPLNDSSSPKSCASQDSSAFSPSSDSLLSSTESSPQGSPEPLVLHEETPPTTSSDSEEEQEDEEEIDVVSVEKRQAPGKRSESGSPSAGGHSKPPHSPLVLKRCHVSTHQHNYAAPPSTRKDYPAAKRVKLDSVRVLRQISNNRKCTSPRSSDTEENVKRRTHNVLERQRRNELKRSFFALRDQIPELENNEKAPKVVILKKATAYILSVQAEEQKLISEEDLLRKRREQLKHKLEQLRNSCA", "assay": "Inhibition of Myc signaling pathway in human HeLa cells assessed as inhibition of PMA induced luciferase at 100 uM treated 30 mins before induction", "type": "cell-based", "method_in_brief": "as §1"}, "[10]": {"assay": "Inhibition of E2F signaling pathway in human HeLa cells assessed as inhibition of PMA induced luciferase at 100 uM treated 30 mins before induction", "type": "cell-based", "method_in_brief": "as §1"}, "[11]": {"assay": "Inhibition of Hedgehog signaling pathway in human HeLa cells assessed as inhibition of PMA induced luciferase at 100 uM treated 30 mins before induction", "type": "cell-based", "method_in_brief": "as §1"}, "[12]": {"target": "Forkhead box protein O1 (Homo sapiens) (UniProt Q12778)", "sequence (Q12778 whole entry)": "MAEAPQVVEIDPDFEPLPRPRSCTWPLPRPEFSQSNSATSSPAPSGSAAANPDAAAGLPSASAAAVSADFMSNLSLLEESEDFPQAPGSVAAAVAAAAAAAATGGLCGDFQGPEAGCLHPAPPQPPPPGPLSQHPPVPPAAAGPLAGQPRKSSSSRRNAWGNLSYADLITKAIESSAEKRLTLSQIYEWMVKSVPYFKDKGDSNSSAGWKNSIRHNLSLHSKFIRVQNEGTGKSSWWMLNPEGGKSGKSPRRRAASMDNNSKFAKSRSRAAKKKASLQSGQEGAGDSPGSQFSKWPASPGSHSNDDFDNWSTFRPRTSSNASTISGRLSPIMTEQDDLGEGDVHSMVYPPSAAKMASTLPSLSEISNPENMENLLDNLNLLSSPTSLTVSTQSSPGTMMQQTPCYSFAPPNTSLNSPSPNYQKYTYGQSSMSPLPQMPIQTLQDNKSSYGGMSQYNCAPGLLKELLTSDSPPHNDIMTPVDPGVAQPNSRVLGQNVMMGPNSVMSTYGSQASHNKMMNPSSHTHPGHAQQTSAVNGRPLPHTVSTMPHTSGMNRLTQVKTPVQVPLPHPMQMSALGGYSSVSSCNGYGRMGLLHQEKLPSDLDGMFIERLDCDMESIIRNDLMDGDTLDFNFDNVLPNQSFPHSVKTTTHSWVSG", "assay": "Inhibition of FoxO signaling pathway in human HeLa cells assessed as inhibition of luciferase at 100 uM […]", "type": "cell-based"}, "[13]": {"assay": "Inhibition of Hedgehog signaling pathway in human HeLa cells assessed as inhibition of PMA induced luciferase treated 30 mins before induction", "type": "cell-based", "method_in_brief": "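HeLa cells plated at 0.015 × 10⁶/well in 10% FBS medium, switched after 24 h to DMEM with 1% FBS, then transfected with a Hedgehog luciferase reporter. After 24 h, compounds were added at 40, 60, 80 or 100 μM final, 30 min before PMA. Luciferase was read 6 h later. The value is the IC50 or lowest concentration giving maximal 50–60% inhibition, from two independent experiments.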"}, "BT-549 [14]": {"test_system": "BT-549", "assay": "Cytotoxicity against human BT549 cells assessed as growth inhibition measured at 100 uM after 48 hrs by Neutral Red dye assay"}, "HeLa [15]": {"test_system": "HeLa", "assay": "Cytotoxicity against human HeLa cells assessed as growth inhibition measured at 100 uM after 48 hrs by Neutral Red dye assay"}, "[16]": {"assay": "Inhibition of Notch signaling pathway in human HeLa cells assessed as inhibition of PMA induced luciferase treated 30 mins before induction", "type": "cell-based", "method_in_brief": "as §1"}, "[17]": {"assay": "Inhibition of Wnt signaling pathway in human HeLa cells assessed as inhibition of Wnt3a induced luciferase treated 30 mins before induction", "type": "cell-based", "method_in_brief": "as §1"}, "[18]": {"assay": "Inhibition of NFkappaB signaling pathway in human HeLa cells assessed as measured as lowest concentration required 50 to 60 % inhibition of PMA induced luciferase treated 30 mins before induction", "type": "cell-based", "method_in_brief": "as §1"}, "[19]": {"assay": "Inhibition of Ets signaling pathway in human HeLa cells assessed as measured as lowest concentration required 50 to 60 % inhibition of PMA induced luciferase treated 30 mins before induction", "type": "cell-based", "method_in_brief": "as §1"}, "HL-60": {"test_system": "HL-60", "assay": "Cytotoxicity against human HL60 cells assessed as growth inhibition measured after 48 hrs by XTT assay", "type": "functional, cell-based", "conditions": "HL-60, 48 h"}, "[20]": {"assay": "Inhibition of Notch signaling pathway in human HeLa cells assessed as measured as lowest concentration required 50 to 60 % inhibition of PMA induced luciferase treated 30 mins before induction", "type": "cell-based", "method_in_brief": "as §1"}, "HeLa [21]": {"test_system": "HeLa", "assay": "Inhibition of smad3/4 signaling pathway in human HeLa cells assessed as inhibition of TGF-beta induced luciferase treated 30 mins before induction", "type": "functional, cell-based", "method_in_brief": "as §1"}, "[22]": {"assay": "Inhibition of Wnt signaling pathway in human HeLa cells assessed as measured as lowest concentration required 50 to 60 % inhibition of Wnt3a induced luciferase treated 30 mins before induction", "type": "cell-based", "method_in_brief": "as §1"}, "HeLa [23]": {"test_system": "HeLa", "assay": "Inhibition of Stat3 signaling pathway in human HeLa cells assessed as measured as lowest concentration required 50 to 60 % inhibition of IL-6 induced luciferase treated 30 mins before induction", "type": "functional", "method_in_brief": "as §1"}, "HeLa [24]": {"test_system": "HeLa", "assay": "Inhibition of Stat3 signaling pathway in human HeLa cells assessed as inhibition of IL-6 induced luciferase treated 30 mins before induction", "type": "functional, cell-based", "method_in_brief": "as §1"}, "[25]": {"assay": "Inhibition of Hedgehog signaling pathway in human HeLa cells assessed as measured as lowest concentration required 50 to 60 % inhibition of PMA induced luciferase treated 30 mins before induction", "type": "cell-based", "method_in_brief": "as §1"}, "[26]": {"target": "Myc proto-oncogene protein (Homo sapiens) (UniProt P01106)", "assay": "Inhibition of Myc signaling pathway in human HeLa cells assessed as measured as lowest concentration required 50 to 60 % inhibition of PMA induced luciferase treated 30 mins before induction", "type": "cell-based", "method_in_brief": "as §1"}, "[27]": {"assay": "Inhibition of Ets signaling pathway in human HeLa cells assessed as inhibition of PMA induced luciferase treated 30 mins before induction", "type": "cell-based", "method_in_brief": "as §1"}, "[28]": {"assay": "Inhibition of NFkappaB signaling pathway in human HeLa cells assessed as inhibition of PMA induced luciferase treated 30 mins before induction", "type": "cell-based", "method_in_brief": "as §1"}, "KB [29]": {"test_system": "KB", "assay": "Cytotoxicity against human KB cells assessed as growth inhibition measured at 100 uM after 48 hrs by Neutral Red dye assay"}, "HeLa [30]": {"test_system": "HeLa", "assay": "Inhibition of smad3/4 signaling pathway in human HeLa cells assessed as measured as lowest concentration required 50 to 60 % inhibition of TGF-beta induced luciferase treated 30 mins before induction", "type": "functional", "method_in_brief": "as §1"}}, "note": "The source made the active and inactive calls. The rule behind the calls is not given here."}
{"smiles": "COc1cccc2c1C(=O)c1c(O)c3c(c(O)c1C2=O)C[C@@](O)(C(=O)CO)C[C@@H]3O[C@H]1C[C@H](N)[C@H](O)[C@H](C)O1", "note": "[DOXORUBICIN]", "values": [{"measurement": "IC50", "setting": "SK-OV-3", "value": 2.6, "unit": "µM"}, {"measurement": "IC50", "setting": "LLC-PK1", "value": 1.6, "unit": "µM"}, {"measurement": "IC50", "setting": "KB [1]", "value": 3.8, "unit": "µM"}, {"measurement": "IC50", "setting": "BT-549 [2]", "value": 3.7, "unit": "µM"}, {"measurement": "IC50", "setting": "HeLa [3]", "value": 3.9, "unit": "µM"}, {"measurement": "IC50", "setting": "SK-MEL", "value": 1.5, "unit": "µM"}, {"measurement": "IC50", "setting": "Vero", "value": "> 9.2", "unit": "µM"}]}
{"smiles": "COc1ccc(/C=C/c2cc(OC)cc(OC)c2)cc1", "note": "[TRISMETHOXYRESVERATROL]", "values": [{"measurement": "IC50", "setting": "SK-OV-3", "value": 55.5, "unit": "µM"}, {"measurement": "IC50", "setting": "LLC-PK1", "value": 20, "unit": "µM"}, {"measurement": "inhibition", "setting": "[4]", "value": "inactive"}, {"measurement": "inhibition", "setting": "[5]", "value": "inactive"}, {"measurement": "inhibition", "setting": "HeLa [6]", "value": "inactive"}, {"measurement": "inhibition", "setting": "[7]", "value": "inactive"}, {"measurement": "IC50", "setting": "KB [1]", "value": 17.7, "unit": "µM"}, {"measurement": "IC50", "setting": "BT-549 [2]", "value": 15.6, "unit": "µM"}, {"measurement": "IC50", "setting": "HeLa [3]", "value": 13.3, "unit": "µM"}, {"measurement": "inhibition", "setting": "[8]", "value": "inactive"}, {"measurement": "inhibition", "setting": "[9]", "value": "inactive"}, {"measurement": "IC50", "setting": "SK-MEL", "value": 12.2, "unit": "µM"}, {"measurement": "inhibition", "setting": "[10]", "value": "inactive"}, {"measurement": "inhibition", "setting": "[11]", "value": "inactive"}, {"measurement": "IC50", "setting": "Vero", "value": 26.7, "unit": "µM"}, {"measurement": "inhibition", "setting": "[12]", "value": "inactive"}]}
{"smiles": "Oc1ccc(/C=C/c2cc(O)cc(O)c2)cc1", "note": "[RESVERATROL]", "values": [{"measurement": "IC50", "setting": "SK-OV-3", "value": 113, "unit": "µM"}, {"measurement": "IC50", "setting": "[13]", "value": 40, "unit": "µM"}, {"measurement": "IC50", "setting": "LLC-PK1", "value": 52.5, "unit": "µM"}, {"measurement": "growth inhibition (GI)", "setting": "BT-549 [14]", "value": "inactive"}, {"measurement": "inhibition", "setting": "[5]", "value": "< 40", "unit": "%"}, {"measurement": "growth inhibition (GI)", "setting": "HeLa [15]", "value": "inactive"}, {"measurement": "IC50", "setting": "[16]", "value": 40, "unit": "µM"}, {"measurement": "IC50", "setting": "[17]", "value": 60, "unit": "µM"}, {"measurement": "MED", "setting": "[18]", "value": 60, "unit": "µM"}, {"measurement": "MED", "setting": "[19]", "value": 55, "unit": "µM"}, {"measurement": "IC50", "setting": "HL-60", "value": 31.8, "unit": "µM"}, {"measurement": "MED", "setting": "[20]", "value": 40, "unit": "µM"}, {"measurement": "IC50", "setting": "HeLa [21]", "value": 50, "unit": "µM"}, {"measurement": "MED", "setting": "[22]", "value": 70, "unit": "µM"}, {"measurement": "MED", "setting": "HeLa [23]", "value": 53, "unit": "µM"}, {"measurement": "IC50", "setting": "SK-MEL", "value": 47.3, "unit": "µM"}, {"measurement": "inhibition", "setting": "[10]", "value": "< 40", "unit": "%"}, {"measurement": "IC50", "setting": "HeLa [24]", "value": 70, "unit": "µM"}, {"measurement": "MED", "setting": "[25]", "value": 40, "unit": "µM"}, {"measurement": "MED", "setting": "[26]", "value": 55, "unit": "µM"}, {"measurement": "IC50", "setting": "[27]", "value": 50, "unit": "µM"}, {"measurement": "IC50", "setting": "[28]", "value": 50, "unit": "µM"}, {"measurement": "IC50", "setting": "Vero", "value": 73.6, "unit": "µM"}, {"measurement": "growth inhibition (GI)", "setting": "KB [29]", "value": "inactive"}, {"measurement": "MED", "setting": "HeLa [30]", "value": 33, "unit": "µM"}, {"measurement": "inhibition", "setting": "[12]", "value": "< 40", "unit": "%"}]}
